The subject of experiment [1] is Erythroleukemia cell line. Briefly: Percentage of benzidine-positive murine erythroleukemia cells on day 6. It counts as functional, Mus musculus. In a few lines: (§1)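 Clone 745A erythroleukemia cells were exposed continuously from seeding (1 × 10^5 cells/mL) to graded twofold concentrations over at least a 10-fold range, in at least two experiments, with a Me2SO (210 mM) positive control. On day 6, hemoglobin-containing cells were stained blue with acid benzidine peroxide and counted by light microscopy. The optimum concentration was averaged across experiments.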

The test system of experiment [2] is Erythroleukemia cell line. Briefly: Cell growth was measured on day 3, after murine erythroleukemia cells were exposed at a cell concentration of 1*10e5 cells/mL. It counts as functional, Mus musculus. The gist of the method: (§2)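 Friend murine erythroleukemia cells (clone 745A) were grown in DMEM with 15% fetal calf serum at 37 °C in 10% CO2. Agents were given as aqueous, ethanol or acetone solutions at seeding (1 × 10^5 cells/mL) and left on continuously. Cells were counted electronically on day 3 or day 6 and expressed as percentage of control growth. Runs were in duplicate.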

Experiment [3] concerns Erythroleukemia cell line. Briefly: Cell growth was measured on day 6 after murine erythroleukemia cells were exposed at a cell concentration of 1*10e5 cells/mL. It counts as functional, Mus musculus. The gist of the method: as §2
Experiment [4] relates to Erythroleukemia cell line. Briefly: Concentration producing the maximum percentage of benzidine-positive cells after 6-days of continuous exposure in murine leukemia cells. It counts as functional, cell-based. Conditions: Mus musculus. The gist of the method: as §1

Our source for the Benzidine positive cells, Cell growth and Concentration values is ChEMBL document CHEMBL1121699, “Induction of differentiation of leukemia cells in vitro by N-substituted amides, lactams, and 2-pyridones” (1981).

Each structure is given as a SMILES string.

In turn, `CC(=O)N1CCCCCC1=O` yielded a Benzidine positive cells in experiment [1] of 53%. The results for the Cell growth in experiment [2] and in experiment [3] were 102% and 85%, respectively. In experiment [4], this molecule yielded a Concentration of 4 mM.

The molecule `O=C(CCl)Nc1ccccn1` showed a Benzidine positive cells in experiment [1] of 83%. In addition, the Cell growth in experiment [2] turned out to be 98%; in experiment [3], 119%. This molecule displayed a Concentration in experiment [4] of 2 mM.

As to `Oc1ccccn1`, the Benzidine positive cells in experiment [1] is 95%. In addition, the Cell growth came out at 114% in experiment [2] and 77% in experiment [3]. In experiment [4], the Concentration was 16 mM.

On to `O=C1CCCCCN1` [CAPROLACTAM], for which the Benzidine positive cells in experiment [1] worked out at 82%. Moreover, the figures for the Cell growth in experiment [2] and in experiment [3] were 95% and 81%, respectively. Besides, the Concentration in experiment [4] amounted to 20 mM.

Molecule `CCCCCCn1ccccc1=O` displayed a Benzidine positive cells in experiment [1] of 58%. Also, the Cell growth in experiment [2] is on record as 101%; in experiment [3], 75%. The molecule further returned a Concentration in experiment [4] of 1 mM.

Turning to `CC(=O)Nc1cccnc1`, the Benzidine positive cells in experiment [1] came out at 86%. Also, the Cell growth was determined as 183% in experiment [2] and 167% in experiment [3]. The Concentration in experiment [4] turned out to be 5 mM.

Turning to `CCN1CCCCC1=O`, the Benzidine positive cells in experiment [1] was found to be 87%. The Cell growth in experiment [2] was found to be 186%; in experiment [3], 84%. In experiment [4], the Concentration amounted to 4 mM.

As to `CCCn1ccccc1=O`, the Benzidine positive cells in experiment [1] was determined as 82%. The Cell growth turned out to be 112% in experiment [2] and 129% in experiment [3]. The molecule also showed a Concentration in experiment [4] of 2 mM.

In the case of `CC(=O)N1CCCCC1=O`, the Benzidine positive cells in experiment [1] is 86%. Besides, the Cell growth was determined as 170% in experiment [2] and 74% in experiment [3]. Besides, in experiment [4], the Concentration is 20 mM.

In turn, `CC(=O)N(c1ccccn1)c1ccccn1` yielded a Benzidine positive cells in experiment [1] of 36%. In addition, the Cell growth in experiment [2] turned out to be 74%; in experiment [3] it was 85%. The Concentration in experiment [4] turned out to be 2 mM.

For the molecule `CNC(=O)c1ccccc1`, the Benzidine positive cells in experiment [1] was found to be 62%. In addition, the Cell growth in experiment [2] was determined as 54%; in experiment [3], 99%. For the same molecule, the Concentration in experiment [4] was 1 mM.

Turning to `CN1CCCCCC1=O`, the Benzidine positive cells in experiment [1] is 90%. Further, the Cell growth in experiment [2] was found to be 109%; in experiment [3], 68%. In addition, in experiment [4], the Concentration turned out to be 2 mM.

Take `CC(=O)N1CCCCC1`: in experiment [1], the Benzidine positive cells was found to be 85%. The figures for the Cell growth in experiment [2] and in experiment [3] were 50% and 138%, respectively. This molecule displayed a Concentration in experiment [4] of 8 mM.

Take `CNC(=O)c1ccccn1`: the Benzidine positive cells in experiment [1] is listed as 60%. For the same molecule, the results for the Cell growth in experiment [2] and in experiment [3] were 50% and 80%, respectively. Also, the Concentration in experiment [4] turned out to be 2 mM.

Molecule `O=C1CCCCN1` came in with a Benzidine positive cells in experiment [1] of 64%. The Cell growth in experiment [2] is on record as 72%; in experiment [3], 67%. Further, the Concentration in experiment [4] was found to be 40 mM.

In experiment [1], `CNC(C)=O` gave a Benzidine positive cells of 90%. For the same molecule, the results for the Cell growth in experiment [2] and in experiment [3] were 121% and 55%, respectively. This molecule also returned a Concentration in experiment [4] of 40 mM.

For the molecule `CC(=O)N(C)C`, the Benzidine positive cells in experiment [1] turned out to be 84%. Besides, the Cell growth in experiment [2] was determined as 32%; in experiment [3] it was 21%. This molecule yielded a Concentration in experiment [4] of 40 mM.

In turn, `CC(=O)N1CCCC1` registered a Benzidine positive cells in experiment [1] of 60%. For the same molecule, the Cell growth in experiment [2] is given as 54%; in experiment [3] it was 99%. The molecule also registered a Concentration in experiment [4] of 4 mM.

In experiment [1], `CN1CCCCC1=O` showed a Benzidine positive cells of 89%. For the same molecule, the Cell growth in experiment [2] turned out to be 97%; in experiment [3] it was 69%. The Concentration in experiment [4] stood at 5 mM.

`CNC(=O)c1cccnc1` [NICOTINYL METHYLAMIDE] had a Benzidine positive cells in experiment [1] of 93%. Also, the Cell growth amounted to 94% in experiment [2] and 78% in experiment [3]. In experiment [4], the Concentration stood at 4 mM.

`O=C(Nc1ccccn1)C(F)(F)F` registered a Benzidine positive cells in experiment [1] of 69%. In addition, the results for the Cell growth in experiment [2] and in experiment [3] were 98% and 89%, respectively. Moreover, the Concentration in experiment [4] was 1 mM.

With `O=C1CCCN1` [2-PYRROLIDONE], the Benzidine positive cells in experiment [1] is 89%. The Cell growth is 26% in experiment [2] and 100% in experiment [3]. The molecule also came in with a Concentration in experiment [4] of 100 mM.

`CC(C)n1ccccc1=O` gave a Benzidine positive cells in experiment [1] of 90%. The Cell growth in experiment [2] came to 96%; in experiment [3] it was 80%. In experiment [4], the Concentration turned out to be 2 mM.

Turning to `CCCCn1ccccc1=O`, the Benzidine positive cells in experiment [1] was 76%. In addition, the results for the Cell growth in experiment [2] and in experiment [3] were 103% and 125%, respectively. This molecule displayed a Concentration in experiment [4] of 1 mM.

In the case of `CC(=O)NC1CCCCC1`, in experiment [1], the Benzidine positive cells was 92%. For the same molecule, the results for the Cell growth in experiment [2] and in experiment [3] were 95% and 150%, respectively. Moreover, in experiment [4], the Concentration is 4 mM.

Turning to `CC(=O)Nc1ccccc1` [ACETANILIDE], the Benzidine positive cells in experiment [1] was determined as 71%. The Cell growth in experiment [2] was determined as 75%; in experiment [3], 65%. Also, the Concentration in experiment [4] stood at 4 mM.

In turn, `CCn1ccccc1=O` gave a Benzidine positive cells in experiment [1] of 86%. Besides, the Cell growth in experiment [2] stood at 78%; in experiment [3], 79%. This molecule also came in with a Concentration in experiment [4] of 4 mM.

Turning to `CC(=O)Nc1ccccn1`, the Benzidine positive cells in experiment [1] is given as 85%. Besides, the Cell growth in experiment [2] was determined as 144%; in experiment [3] it was 58%. In experiment [4], the Concentration turned out to be 2 mM.

With `CC(=O)Nc1ccncc1`, the Benzidine positive cells in experiment [1] turned out to be 34%. Besides, the figures for the Cell growth in experiment [2] and in experiment [3] were 37% and 60%, respectively. For the same molecule, the Concentration in experiment [4] was 5 mM.

`CC(=O)N1CCCC1=O` came in with a Benzidine positive cells in experiment [1] of 73%. Moreover, the Cell growth was found to be 156% in experiment [2] and 116% in experiment [3]. The same molecule displayed a Concentration in experiment [4] of 20 mM.

In the case of `CCN1CCCCCC1=O`, in experiment [1], the Benzidine positive cells amounted to 96%. Further, the Cell growth amounted to 106% in experiment [2] and 63% in experiment [3]. The same molecule had a Concentration in experiment [4] of 4 mM.

In experiment [1], `O=C(Nc1ccccn1)c1ccccn1` had a Benzidine positive cells of 33%. Also, the Cell growth stood at 35% in experiment [2] and 50% in experiment [3]. This molecule registered a Concentration in experiment [4] of 1 mM.

`CCN1CCCC1=O` gave a Benzidine positive cells in experiment [1] of 90%. For the same molecule, the results for the Cell growth in experiment [2] and in experiment [3] were 53% and 81%, respectively. For the same molecule, in experiment [4], the Concentration was 10 mM.

Regarding `Cn1ccccc1=O`, in experiment [1], the Benzidine positive cells is 89%. Moreover, the values for the Cell growth in experiment [2] and in experiment [3] were 74% and 62%, respectively. Further, the Concentration in experiment [4] is 4 mM.

For the molecule `CN1CCCC1=O` [METHYLPYRROLIDONE], in experiment [1], the Benzidine positive cells turned out to be 87%. Moreover, the Cell growth in experiment [2] worked out at 97%; in experiment [3], 83%. This molecule also yielded a Concentration in experiment [4] of 10 mM.
